Results on 10 compounds are retold here after PubChem BioAssay.

A word on the inhibition: it is the relative decrease from the control value, in per cent.

The list shows a part of the results. Activity calls are given as the source filed them.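 How the source made its calls, unless noted: active means at 20 µM dose, 40% or more inhibition averaged across four replicates; inactive means the rest.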

Test [1] can be described thus: Peg3 promoter reporter inhibitors, retest, confirmation, cell-based, HeLa, luciferase reporter, single concentration (AID 602417). Conditions: HeLa PEG-Prom luciferase reporter, luminescence, overnight; at 20 µM; stronger effect = higher value.
Test [2] deals with PEG-3 (UniProt Q6IN02). Put plainly: Peg3 promoter luciferase inhibitors, potency, dose response, cell-based, HeLa, CREF/GAPDH counter-screen panel (AID 624167). The conditions noted are these: CREF/GAPDH counter-screens; HeLa PEG-Prom luciferase reporter, overnight, run 1, dose range 1, at 100 µM (top of the series) unless noted.
Test [3] concerns the target PEG-3 (UniProt Q6IN02). The test is described as above. The conditions noted are these: CREF/GAPDH counter-screens; HeLa PEG-Prom luciferase reporter, overnight, run 2, dose range 1, at 100 µM (top of the series) unless noted. On the technique in general: A counterscreen serves to expose hits that act by an unwanted route or on another target.
Test [4] deals with Tumor necrosis factor receptor superfamily member 10B (Homo sapiens) (UniProt O14763). Put plainly: caspase-8 TRAIL sensitization, hit retest, confirmation, cell-based, NB7+caspase-8, with/without TRAIL, luminescence panel (AID 651596; in the data active means activity above about 50%). The conditions noted are these: NB7 neuroblastoma + caspase-8, TRAIL sensitization, luminescence viability, with TRAIL, mean of runs, at 10 µM, stronger effect = higher value.

Experiment in test [5]: as above
Conditions: NB7 neuroblastoma + caspase-8, without TRAIL, luminescence viability, without TRAIL, mean of runs, at 10 µM.

Test [6] in a line: inhibitors of PAF-induced NF-kB signaling, retest, confirmation, cell-based, GFP fluorescence, single concentration (AID 602472; in the data active means inhibition above about 40%;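 further: stimulus PAF is a Pseudomonas aeruginosa filtrate and not platelet activating factor; plate controls were DMSO wells with stimulus for no effect and unstimulated DMSO wells for full effect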). Conditions: KKLEB CF airway cells, overnight, at 5 µM, stronger effect = higher value. Put shortly:
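Test system: KKLEB immortalized cystic fibrosis airway epithelial cells with NFkB-GFP reporter / Buffer or medium: medium with 2% FBS for cells, serum-free medium for stimulus / Also added: Pseudomonas aeruginosa filtrate (PAF) as NFkB-activating stimulus / Doses: 5 µM single dose / Timing: compound pretreatment 2 h at 37 °C, 5% CO2, then overnight PAF stimulation / Technique: GFP fluorescence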

Chain of PEG-3 (Q6IN02 whole entry, looked up): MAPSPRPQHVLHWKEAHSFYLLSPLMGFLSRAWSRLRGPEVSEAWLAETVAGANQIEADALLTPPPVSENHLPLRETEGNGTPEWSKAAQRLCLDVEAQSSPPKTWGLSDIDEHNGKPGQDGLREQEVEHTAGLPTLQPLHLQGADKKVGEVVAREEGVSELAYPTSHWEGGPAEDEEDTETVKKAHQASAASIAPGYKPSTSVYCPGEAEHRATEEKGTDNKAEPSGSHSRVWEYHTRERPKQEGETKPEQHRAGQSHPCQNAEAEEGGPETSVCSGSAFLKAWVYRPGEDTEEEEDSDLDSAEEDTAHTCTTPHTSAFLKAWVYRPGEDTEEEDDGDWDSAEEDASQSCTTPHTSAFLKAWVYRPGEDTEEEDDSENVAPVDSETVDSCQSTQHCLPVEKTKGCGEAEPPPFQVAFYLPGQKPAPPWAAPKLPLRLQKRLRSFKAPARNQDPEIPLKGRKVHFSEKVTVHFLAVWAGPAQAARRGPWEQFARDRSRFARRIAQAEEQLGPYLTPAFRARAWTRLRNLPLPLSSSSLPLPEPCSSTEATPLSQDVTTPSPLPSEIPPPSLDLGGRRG
Chain of Tumor necrosis factor receptor superfamily member 10B (Homo sapiens) (O14763 whole entry, looked up): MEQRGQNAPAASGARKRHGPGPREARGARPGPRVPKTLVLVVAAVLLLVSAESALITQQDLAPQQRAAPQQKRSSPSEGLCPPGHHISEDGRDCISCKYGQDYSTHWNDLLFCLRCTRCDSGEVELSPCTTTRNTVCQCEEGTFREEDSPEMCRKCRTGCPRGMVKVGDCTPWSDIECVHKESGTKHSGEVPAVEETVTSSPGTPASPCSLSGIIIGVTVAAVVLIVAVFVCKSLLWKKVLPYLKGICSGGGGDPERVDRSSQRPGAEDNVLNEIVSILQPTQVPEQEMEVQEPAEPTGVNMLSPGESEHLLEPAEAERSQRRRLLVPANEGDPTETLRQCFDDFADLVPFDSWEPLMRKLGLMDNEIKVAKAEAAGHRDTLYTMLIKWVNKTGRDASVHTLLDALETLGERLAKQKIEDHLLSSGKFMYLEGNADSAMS

In the case of `O=c1[nH]c(=S)[nH]c(O)c1/C=C1\C=Nc2ccccc21`, the inhibition was 47.7% (active) in test [1]; 73% with PEG-3 [2]; 100% [run 2, dose range 1, at 50 µM] in the test with PEG-3 [3].
For the compound `C=CC[C@@H](CC(=O)N[C@@H](CO)Cc1ccccc1)C(=O)N[C@H](COC(=O)[C@H](CC=C)CC(=O)OC(C)(C)C)Cc1ccccc1`, in test [1], the inhibition was 6.88% (inactive).
As to `CCOc1ccc2nc(N(CCCN(C)C)C(=O)c3ccc(C(=O)c4ccccc4)cc3)sc2c1`, the inhibition is 97.7% (active) in test [1], 102% in the test with PEG-3 [2] and 101% with PEG-3 [3]. The results for the activity in test [4] and in test [5] were 87.4% and 98.2%, respectively.
For the compound `CN(Cc1ccccc1F)C(=O)C(Cc1ccccc1)NC(=O)c1ccccc1` (configuration not stated), the inhibition is 48.7% (active) in test [1], 98.9% with PEG-3 [2] and 95.1% in the test with PEG-3 [3].
Turning to `NS(=O)(=O)c1ccc(N=Nc2c(O)[nH]c3ccc(Br)cc23)cc1`, the inhibition in test [1] was 0.42% (inactive).
Take `Oc1ccc2ccccc2c1N=Nc1nccs1`: the inhibition in test [1] is 82.7% (active).
`CCCc1cc(=O)n2[nH]c(C)c(-c3ccc(Cl)cc3)c2n1`: the results for the inhibition (in test [1]; in the test with PEG-3 [2]; in the test with PEG-3 [3]) were 51.5% (active), 94% and 88.7%, respectively.
As to `Cc1nnc(SCC(=O)N2c3ccccc3C(C)(c3ccc(Cl)cc3)CC2(C)C)s1` (configuration not stated), in test [1], the inhibition is 38.4% (inactive).
With `O=C(CSc1nc(Nc2ccccc2)nc(N2CCOCC2)n1)Nc1cc(Cl)ccc1O`, the figures for the inhibition (in test [1]; with PEG-3 [2]; with PEG-3 [3]) were 78.8% (active), 98.4% and 101%, respectively.
Regarding `Clc1ccc2c(c1)C1=C(C(c3ccncc3)O2)C(c2ccc(Br)cc2)n2ncnc2N1` (configuration not stated), the inhibition in test [6] was 50% (active).
